The results in this text go back to ChEMBL document CHEMBL1126051, “New thymidine triphosphate analogue inhibitors of human immunodeficiency virus-1 reverse transcriptase” (J Med Chem, 1992).

This assay concerns the target Human immunodeficiency virus type 1 reverse transcriptase (Human immunodeficiency virus 1, UniProt Q72547). Nature of the assay: The compound was tested for the inhibition of human immunodeficiency virus-1 reverse transcriptase(HIV-1 RT). The method, boiled down: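 Ki by kinetics: HIV-1 RT p66 at 60 ng/mL with 0.4 μM poly(rA)-oligo(dT), inhibitor, and [3H]TTP varied over 4-20 μM, in pH 8.0 Tris buffer with 6 mM MgCl2, 8 mM DTT, 80 mM KCl. Incubated 37 °C for 30 min, then EDTA quench. 3H incorporation counted on DE-81 paper; Ki taken from double-reciprocal plots.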

For orientation: Ki means a measure of affinity in units of concentration, obtained from inhibition or displacement. The compound `Cc1cn([C@H]2CC[C@@H](OP(=O)(O)NP(=O)(O)OP(=O)(O)O)O2)c(=O)[nH]c1=O` gave an inhibition constant (Ki) of 15 µM.
`Cc1cn([C@H]2C[C@@H](N=[N+]=[N-])[C@@H](OP(=O)(O)NP(=O)(O)OP(=O)(O)O)O2)c(=O)[nH]c1=O` gave a Ki of 22 µM.
Regarding `Cc1cn([C@H]2C[C@@H](O)[C@@H](OP(=O)(O)NP(=O)(O)NP(=O)(O)O)O2)c(=O)[nH]c1=O`, the Ki came to 19.1 µM.
